Holding throughout (assay): fluorescence-binding assay
The target in assay [1] is T1, JHAMT2-D^92A (Bombyx mori, UniProt A0A8M0FGR8, D92A).
T1 sequence (A0A8M0FGR8 1-267 D92A): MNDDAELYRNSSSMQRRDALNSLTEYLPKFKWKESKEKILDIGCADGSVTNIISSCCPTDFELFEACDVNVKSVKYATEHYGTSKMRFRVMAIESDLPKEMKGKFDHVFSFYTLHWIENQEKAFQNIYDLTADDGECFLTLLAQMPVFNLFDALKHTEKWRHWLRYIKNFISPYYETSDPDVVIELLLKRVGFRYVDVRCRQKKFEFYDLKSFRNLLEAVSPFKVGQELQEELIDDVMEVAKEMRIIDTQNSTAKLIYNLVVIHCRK
In a few lines: (§1)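 Intrinsic tryptophan fluorescence quenching used 2 μM recombinant B. mori JHAMT (wild type or point mutant) in 20 mM Tris-HCl pH 8.0, 200 mM NaCl, equilibrated 2 min at 25 °C. Ligand was titrated at final 0–1.5 mM SAM (cofactor binding) or 0–0.1 mM FA (substrate binding). Excitation was 280 nm with emission recorded 300–450 nm. Kd was fitted from quenching data as mean ± s.d. of n = 3.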

The target of assay [2] is T2, JHAMT2 (Bombyx mori, UniProt A0A8M0FGR8).
T2 sequence (A0A8M0FGR8 1-267): T1 sequence (A0A8M0FGR8 1-267 D92A) with A92D
The gist of the method: as §1

Assay [3] has as its target T3, JHAMT1-T^112A (Bombyx mori, UniProt Q767F1, T112A).
T3 sequence (Q767F1 1-278 T112A): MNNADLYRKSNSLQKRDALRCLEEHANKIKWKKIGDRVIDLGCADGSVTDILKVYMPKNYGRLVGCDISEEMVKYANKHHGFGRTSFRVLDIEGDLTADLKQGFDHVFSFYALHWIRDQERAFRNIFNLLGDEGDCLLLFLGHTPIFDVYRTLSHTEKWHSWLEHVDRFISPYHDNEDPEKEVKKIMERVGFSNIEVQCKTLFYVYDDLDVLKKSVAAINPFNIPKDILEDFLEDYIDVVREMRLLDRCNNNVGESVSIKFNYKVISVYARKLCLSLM
The gist of the method: as §1

In assay [4] the target is T4, JHAMT1-D^91A (Bombyx mori, UniProt Q767F1, D91A).
T4 sequence (Q767F1 1-278 D91A): T3 sequence (Q767F1 1-278 T112A) with D91A, A112T
In a few lines: as §1

Assay [5] addresses T5, JHAMT2-T^113A (Bombyx mori, UniProt A0A8M0FGR8, T113A).
T5 sequence (A0A8M0FGR8 1-267 T113A): T1 sequence (A0A8M0FGR8 1-267 D92A) with A92D, T113A
The gist of the method: as §1

In assay [6] the target is T6, JHAMT1 (Bombyx mori, UniProt Q767F1).
T6 sequence (Q767F1 1-278): T3 sequence (Q767F1 1-278 T112A) with A112T
The gist of the method:
as §1

As usually defined, the Kd is a measure of binding affinity in units of concentration. Low readings indicate higher affinity, high ones lower affinity.

Changes are numbered by the printed parent chain.

As for `C[S+](CC[C@H](N)C(=O)[O-])C[C@H]1O[C@@H](n2cnc3c(N)ncnc32)[C@H](O)[C@@H]1O` (stereo partly drawn) [SAM, S-adenosyl-L-methionine], the Kd stood at 261 ± 18.1 µM in assay [1]; 42.6 ± 5.83 µM in assay [2]; 191 ± 12.7 µM in assay [3]; 229 ± 18.1 µM in assay [4]; 144 ± 9.91 µM in assay [5]; 38.7 ± 3.42 µM in assay [6].

The values above are taken from article PMC8526772 (The Journal of Biological Chemistry, 2021).
